The values that follow come from ChEMBL document CHEMBL4680371, “Design and Structure-Activity Relationship of a Potent Furin Inhibitor Derived from Influenza Hemagglutinin” (ACS Med Chem Lett, 2021).

Series [1] can be described thus: Half life in CD1 mouse plasma by LC-MS/MS analysis. Particulars: CD1, mouse. It counts as ADME, cell-free. The gist of the method: (§1)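 Peptide incubated ex vivo in mouse plasma at 37 °C and sampled at several time points, using the ng/mL concentration range. Intact peptide quantified by high-resolution mass spectrometry and expressed as percentage remaining; t1/2 derived from the time course. Each time point run in triplicate; mean and mean ± SD reported.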

For the next series, the target named is Furin (Homo sapiens, UniProt P09958). As to the kind of experiment: Inhibition of recombinant soluble human furin using pyroGlu-Arg-Thr-Lys-Arg-methyl-coumaryl-7-amide as substrate measured after 1 hr. A digest of the protocol: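 Soluble human recombinant furin was tested in a competitive kinetic assay. Ki is reported as the mean ± SD of at least two independent experiments.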

The nature of series [2]: Stability of the compound in CD1 mouse plasma assessed as intact compound remaining measured after 2 mins by LC-MS/MS analysis. It counts as ADME, cell-free. Particulars: read-out: Stabilty. A digest of the protocol:
as §1

Furin, sequence (P09958 whole entry): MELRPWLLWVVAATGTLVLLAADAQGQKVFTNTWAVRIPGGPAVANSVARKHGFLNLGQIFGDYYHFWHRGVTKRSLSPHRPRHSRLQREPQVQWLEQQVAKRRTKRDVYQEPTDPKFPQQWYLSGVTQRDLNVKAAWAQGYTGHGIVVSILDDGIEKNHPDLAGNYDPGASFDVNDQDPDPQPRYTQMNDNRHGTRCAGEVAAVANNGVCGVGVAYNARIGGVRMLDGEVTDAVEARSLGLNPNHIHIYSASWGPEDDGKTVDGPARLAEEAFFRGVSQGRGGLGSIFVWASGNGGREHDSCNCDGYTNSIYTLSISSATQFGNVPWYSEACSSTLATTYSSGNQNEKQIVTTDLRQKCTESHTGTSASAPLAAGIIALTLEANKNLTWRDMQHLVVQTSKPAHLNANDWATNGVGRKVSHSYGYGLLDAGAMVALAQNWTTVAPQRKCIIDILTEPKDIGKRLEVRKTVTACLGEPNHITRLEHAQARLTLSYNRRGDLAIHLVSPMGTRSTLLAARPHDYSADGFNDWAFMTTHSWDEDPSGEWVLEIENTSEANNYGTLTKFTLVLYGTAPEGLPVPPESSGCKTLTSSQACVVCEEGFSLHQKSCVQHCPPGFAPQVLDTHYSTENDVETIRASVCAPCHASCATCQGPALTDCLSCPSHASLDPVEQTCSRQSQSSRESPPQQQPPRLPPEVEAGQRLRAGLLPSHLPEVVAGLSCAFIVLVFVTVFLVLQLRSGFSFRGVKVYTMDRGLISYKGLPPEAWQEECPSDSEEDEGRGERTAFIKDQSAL

For the compound `CC[C@H](NC(=O)[C@H](CCCNC(=N)N)NC(=O)[C@H](C)NC(=O)[C@H]1CCCN1C(C)=O)C(=O)N[C@@H](CCCNC(=N)N)C(=O)N[C@@H](CCCCN)C(=O)N[C@@H](CCCCN)C(=O)N[C@@H](CCCNC(=N)N)C(=O)N[C@H](C(N)=O)[C@@H](C)O`, in series [1], the half-life (usually the time needed for the level to fall by half in the phase considered) stood at 1.11 min. Besides, the Ki (in general, the equilibrium dissociation constant of an inhibitor or competing ligand from its target) at Furin worked out at 11 nM. Moreover, the remaining at 2 min in series [2] amounted to 25%.
